An excerpt weighted towards active compounds, which were near 3.6% of everything screened.
SR-BI DiI-HDL act: activators of SR-BI mediated DiI-HDL uptake, primary screen, ldlA[mSR-BI] CHO cells, DiI fluorescence; 320,000 compounds, 0.096% hits; AID 504775, 2011; 3 h; 100 = double the neutral-control signal; activation, % at 12.5 µM;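 active means mean replicate activation of at least 60% and every replicate at or above 60%; inconclusive means mean or all-replicate condition met, but not both; inactive means mean below 60% and not all replicates reaching 60%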;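 further: 0% = median plate neutral-control signal and 100% = twice that signal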
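Test system: SR-BI-overexpressing, LDLR-lacking CHO cells; Medium: Ham's F12 with 0.5% BSA, HEPES 25 mM, pH 7.4; Schedule: 3 h, 37 °C; Technique: bottom-read fluorescence, 550/595 nm.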
HSF1 activator: HSF-1 activators, primary screen, NIH3T3-HGL cells, MG132 stress, luminescence, single point; AID 504408, 2011; 300,000 compounds, 1.7% hits; NIH3T3-HGL HSF-1 luciferase reporter, 8 h; 100% = twice DMSO control signal; activation, % at 9 µM;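 active means mean replicate activation of at least 50% with a set share of replicates each reaching 50%; inconclusive means only one of those two conditions met; inactive means mean below 50% and too few replicates reaching it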;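 further: 0% = median of the neutral control wells and 100% = twice that signal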
SR-BI DiI inh: inhibitors of SR-BI mediated HDL lipid uptake, primary screen, ldlA[mSR-BI] cells, fluorescence, single point. AID 488896, 2010. 320,000 compounds, 0.96% hits. inhibition, % at 12.5 µM. Scavenger receptor class B member 1 (Mus musculus), Q61009. ldlA[mSR-BI] CHO cells, DiI-HDL uptake fluorescence, 3 h;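 active means mean replicate inhibition of at least 70% and a set share of replicates each scoring 70 or more; inconclusive means meets just one of the two criteria; inactive means fails both criteria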;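 further: 0% = median of neutral control wells and 100% = median of positive control wells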
Target sequence (Q61009 whole entry, looked up): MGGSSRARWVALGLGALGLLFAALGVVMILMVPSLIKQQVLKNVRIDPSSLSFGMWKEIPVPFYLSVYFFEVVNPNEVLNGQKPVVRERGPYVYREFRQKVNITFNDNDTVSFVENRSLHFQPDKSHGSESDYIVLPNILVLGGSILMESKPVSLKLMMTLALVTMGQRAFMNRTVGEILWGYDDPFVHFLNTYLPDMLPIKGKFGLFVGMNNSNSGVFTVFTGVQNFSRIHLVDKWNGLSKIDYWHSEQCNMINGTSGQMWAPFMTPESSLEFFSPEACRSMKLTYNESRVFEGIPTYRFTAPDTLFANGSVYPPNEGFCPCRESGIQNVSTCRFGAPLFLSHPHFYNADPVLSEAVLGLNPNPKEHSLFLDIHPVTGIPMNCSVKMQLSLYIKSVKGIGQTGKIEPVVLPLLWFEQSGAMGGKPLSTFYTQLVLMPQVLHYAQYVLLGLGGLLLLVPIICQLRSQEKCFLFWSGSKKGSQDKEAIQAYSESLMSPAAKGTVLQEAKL
Wnt act: Wnt/beta-catenin pathway activators, primary screen, cell-based, plate reader, single point | Wnt/beta-catenin reporter cell assay, activator | activation, % at 9.35 µM | 300,000 compounds, 1.2% hits; in the data active means activation above about 30%, passing the limit was not always enough; inconclusive means no clear call, values can overlap the other calls;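 further: 0% = neutral control wells and 100% = positive control wells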
MITF TRPM1 HTS: activators of MITF-driven TRPM1 promoter reporter, primary screen, cell-based, SK-MEL-5, luciferase, single point | activation, % at 12.5 µM | AID 588334, 2011 | SK-MEL-5 TRPM1-promoter luciferase, 24 h; % of positive control, neutral wells = 0 | 300,000 compounds, 0.75% hits;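 active means mean activation of at least 80% with every replicate also reaching 80%; inconclusive means mean reaches 80% but some replicate falls short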;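 further: 0% = neutral control wells and 100% = parthenolide positive control wells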
DiI quencher: DiI fluorescence quenching in cell-free counter-screen; AC50, µM (titrated, usually from 35 µM), inactives show at the highest dose activity change, negative = quenching; cell-free DiI-HDL fluorescence quenching, 30 min; shares compounds with SR-BI DiI inh; 470 compounds, 20% hits;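 active means quenching, a falling signal, with AC50 below a set limit tied to the top valid dose, actives reach about 32 µM in these data; inconclusive means no clear call, values can overlap the other calls; inactive means rising signal, and the rest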
Starred values were filed as active, the others as inactive; i = inactive; ? = inconclusive; nt = no result given.

SMILES	SR-BI DiI-HDL act	HSF1 activator	SR-BI DiI inh	Wnt act	MITF TRPM1 HTS	DiI quencher
COc1ccc(CCNC(=O)CN(C)S(=O)(=O)c2cccs2)cc1	-0.4	nt	0.4	3.7	4.8	nt
COc1cc(NC(=O)C2CC(c3c(F)cccc3Cl)=NO2)c(OC)cc1Cl (configuration not stated)	-82.2	18.1	82.2*	0.5	-3.1	0.3%
COc1cc(/C=N/NC(=O)Cc2csc(C)n2)ccc1OCC(C)C	-81.9	2.8	81.9*	1.9	4.9	-2.5%
CCc1nc2ccc(C(=O)NCCc3ccccn3)cn2c1N(CCC(C)C)CCN(C)C	nt	nt	nt	3.9	nt	nt
COCCCN(C(=O)c1ccco1)c1nc(-c2ccc(OC)cc2)cs1	-110.8	16.1	110.8*	1.7	12.5	-0.5%
CCOC(=O)C1=C(C(=O)OCC)C2N(Cc3ccc(C#N)cc3)c3ccccc3[C@@]23C[C@@H](C(=O)OC)N(S(=O)(=O)c2ccccc2)C3=N1 (some centres not stated)	nt	nt	nt	-4.7	nt	nt
CN(C)CCNC(=O)c1ccc2nc([C@@H]3O[C@H](CO)[C@H](O)[C@H](O)[C@H]3O)[nH]c2c1	nt	nt	nt	-0.6	nt	nt
COc1ccc(OC)c2c1C(=O)c1ccccc1C2=O	nt	-2.2	nt	8.9	nt	nt
CC(Sc1cnc2ccccc2n1)C(=O)O (configuration not stated)	7.2	-28.0	-7.2	1.0	3.5	nt
Cc1ccc(CCNC(=O)C2CCN(C(=O)c3sccc3-n3cccc3)CC2)cc1	-49.7	1.6	49.7	-2.2	-11.0	-2.1%
CC(C)(C)OC(=O)N1CSC[C@H]1C(=O)NC[C@H](CC(=O)O)c1ccc(Cl)cc1	-78.2	81.9*	78.2*	-0.8	-7.7	-3.6%
N#Cc1sc2nc(C3CC3)cc(-c3ccc(Cl)cc3)c2c1N	-71.1	9.4	?	nt	10.4	0.6%
COc1ccc(-c2csc(NCCc3nc4cc(Cl)c(N5CCCCC5)cc4n3CCOCCO)n2)cc1	-83.0	-7.0	83.0*	-2.4	-3.7	13µM*
COc1ccccc1-c1cc(C(=O)NCCN2CCOCC2)no1	-26.3	6.7	26.3	-0.1	14.2	nt
O=C(c1ccc(S(=O)(=O)NCc2ccco2)cc1)N1CCN(Cc2ccc3c(c2)OCO3)CC1	-71.0	1.3	?	2.8	-15.0	-0.2%
Cc1ccc(-c2cc(C(=O)Nc3sc4c(c3C(=O)NCc3ccco3)CCC4)[nH]n2)c(O)c1	-82.6	24.0	82.6*	-6.8	4.9	i
CC(C)CN(CC(C)C)C(=O)COn1nnc2ccc(S(=O)(=O)N3CCOCC3)cc21	-70.4	nt	70.4*	-1.5	8.7	-5.2%
Cc1cccc2c1N(C(=O)c1ccco1)C(C)(C)c1ssc(=S)c1-2	3.8	3.9	-3.8	nt	-11.0	nt
COc1ccccc1CNC(=O)C1CCN(C(=O)c2sccc2-n2cccc2)CC1	-70.9	1.4	?	-0.2	5.6	-1.7%
CN(C)Cc1cc(C(C)(C)c2ccccc2)ccc1O	0.5	nt	-0.5	-5.3	7.4	nt
c1csc(-c2nc3ccccc3[nH]2)c1	5.7	nt	-5.7	nt	33.2	nt
COc1ccc(OC)c2[nH]c(C(=O)N3CCC(C(=O)O)CC3)cc12	-74.7	12.5	74.7*	0.6	1.6	-3.9%
COc1ccccc1C(=O)NCCn1cc(SCC(=O)Nc2nnc(C)s2)c2ccccc21	-44.2	3.1	44.2	nt	-2.3	0.0%
CCOc1ccccc1N(CC)C(=O)c1cc2c(s1)-c1ccccc1S(=O)(=O)C2	nt	nt	nt	-1.2	nt	nt
Cc1cc(Br)ccc1NC(=O)CNC(=O)CNc1cccc([N+](=O)[O-])c1	-27.6	nt	27.6	0.3	-9.1	nt
SMILES	SR-BI DiI-HDL act	HSF1 activator	SR-BI DiI inh	Wnt act	MITF TRPM1 HTS	DiI quencher
CN(C(=O)COn1nnc2ccc(S(=O)(=O)N3CCOCC3)cc21)c1ccccc1	-7.9	-6.9	7.9	-2.1	-5.5	-3.4%
O=C(Nc1ccc2ncccc2c1)Nc1ccc2ncccc2c1	-26.2	27.1	26.2	12.1	27.8	nt
O=C(N[C@H](Cc1ccccc1)C(=O)N1CCCN(Cc2ccccc2F)CC1)[C@H]1O[C@@H](n2ccc(=O)[nH]c2=O)[C@H](O)[C@@H]1O	nt	nt	nt	-3.8	nt	nt
O=C(NC1CCCC1)[C@@H]1CCCN1C(=O)[C@@H](NC(=O)N1CCOCC1)C1CCCCC1	nt	nt	nt	4.4	nt	nt
CC(=O)c1cc(C(=O)Nc2ccc3ccccc3c2)c(C)o1	nt	-3.2	nt	-1.4	-14.0	nt
O=C(COc1ccc(Cc2ccccc2)cc1)c1ccc(F)cc1	nt	21.7	nt	?	36.0	nt
CCc1nc(NCC2CC2)c2nnn(Cc3ccccc3)c2n1	nt	nt	nt	-1.2	nt	nt
CN(C)c1ccc(N=Nc2ccc3ncccc3c2)cc1	-26.4	nt	26.4	2.6	14.9	nt
COc1ccccc1Nc1nc(-c2c(C)[nH]c3ccccc23)cs1	-71.7	nt	71.7*	2.5	0.7	5.61µM*
O=C(NCCn1cc(SCc2ccccc2)c2ccccc21)c1c(F)cccc1F	-70.6	-33.5	?	13.4	nt	-12.2%
Cc1ccc(-n2nc(C)c3c(C(=O)OCC(=O)N(C)C4CCS(=O)(=O)C4)cc(-c4ccccc4)nc32)cc1 (configuration not stated)	-70.3	-6.1	?	1.8	5.0	?
Cc1ccccc1CN1CCN(C(=O)c2ccc(S(=O)(=O)NCc3ccco3)cc2)CC1	-63.7	nt	63.7	7.2	-2.7	-2.5%
COc1ccc(CN2CCN(C(=O)c3ccc(S(=O)(=O)NCc4ccco4)cc3)CC2)cc1F	-72.0	nt	?	3.3	-20.1	-1.5%
CCc1ccc(CSc2nccn2-c2ccccc2)cc1	26.9	7.4	-26.9	nt	10.3	nt
CCCn1c(=O)[nH]c(=O)c2c1nc(-c1ccc(OC(F)(F)C(F)C(F)(F)F)cc1)n2CCOC (configuration not stated)	-75.1	24.1	75.1*	nt	10.3	-1.3%
CCCCN(Cc1ccccc1)c1ncnc2nc[nH]c12	-74.3	17.4	74.3*	nt	nt	0.1%
Cn1cc(Cl)cc(C(=O)Nc2ccccc2)c1=O	nt	-12.0	nt	21.5	46.5	nt
CCOc1ccc(NC(=O)CN2CCN(CC(=O)Nc3ccc(C(=O)OC)cc3)CC2)cc1	-80.8	-20.9	80.8*	nt	-4.0	-1.5%
O=C(NCCc1ccccc1)C1CCN(C(=O)c2sccc2-n2cccc2)CC1	-80.7	-6.2	80.7*	-0.6	nt	-6.1%
